From ChEMBL document CHEMBL1141165, “Novel 8-substituted dipyridodiazepinone inhibitors with a broad-spectrum of activity against HIV-1 strains resistant to non-nucleoside reverse transcriptase inhibitors” (J Med Chem, 2005)

Experiments:
[1] = biological target: T1, Human immunodeficiency virus type 1 reverse transcriptase (Human immunodeficiency virus 1, UniProt Q72547, K103N/Y181C); test: Effective concentration towards HIV-1 K103N/Y181C mutant reverse transcriptase activity by 50% measured in cellular assay
Method in brief: (§1)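 C8166 T-lymphocytes infected at MOI 0.001 with HIV-1 carrying wild-type or mutant RT, then grown 3 days with serial compound dilutions in RPMI 1640 + 10% FBS, 10 μg/mL gentamycin, 10 μM β-mercaptoethanol (also the diluent). Supernatant pooled from eight replica wells; extracellular p24 measured by HIV-1 p24 antigen kit.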

[2] = biological target: T2, Human immunodeficiency virus type 1 reverse transcriptase (Human immunodeficiency virus 1, UniProt Q72547); test: Effective concentration towards HIV-1 wild type reverse transcriptase activity by 50% measured in cellular assay
Method in brief: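 C8166 T-lymphocytes infected at MOI 0.001 with wild-type HIV-1, then cultured 3 days with serial compound dilutions in RPMI 1640 containing 10% FBS, gentamycin and 10 μM β-mercaptoethanol. Supernatants pooled from eight replicate wells. Extracellular p24 measured by antigen immunoassay.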

[3] = biological target: T2, Human immunodeficiency virus type 1 reverse transcriptase; test: Inhibitory activity of compound dissolved in DMSO was determined against HIV-1 wild type reverse transcriptase (1-2 nM) by using [3H]dGTP (71 nM) as substrate, 50 mM Tris/HCl buffer, pH 7.8, incubated for 1 h at 37 degrees C
Method in brief: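 Wild-type RT preincubated 15 min at room temperature with inhibitor. Final reaction: Tris/HCl 50 mM pH 7.8, NaCl 60 mM, MgCl2 2 mM, DTT 6 mM, GSH 2 mM, Chaps 0.02%, DMSO 3%, poly rC 179 nM, biotin-dG15 18 nM, dGTP 288 nM, 3H-dGTP 71 nM, enzyme 1–2 nM, inhibitor 10 μM–0.5 nM. Run 1 h at 37 °C, EDTA-quenched, read with streptavidin SPA beads.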

[4] = biological target: T1, Human immunodeficiency virus type 1 reverse transcriptase; test: Inhibitory activity of compound dissolved in DMSO was determined against HIV-1 (K103N/Y181C) mutant reverse transcriptase (1-2 nM) by using [3H]-dGTP (71 nM) as substrate, 50 mM Tris/HCl buffer, pH 7.8, incubated for 1 hr at 37 degrees C
Method in brief: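 RT at ≈3 nM preincubated 15 min at room temperature with inhibitor, then substrate added. Final mix: 50 mM Tris/HCl pH 7.8, 60 mM NaCl, 2 mM MgCl2, 6 mM DTT, 2 mM GSH, 0.02% Chaps, 3% DMSO, 179 nM poly rC, 18 nM biotin-dG15, 288 nM dGTP, 71 nM 3H-dGTP, 1–2 nM enzyme, inhibitor 10 μM–0.5 nM. Reaction 1 h at 37 °C, quenched with EDTA plus streptavidin SPA beads, CsCl added, scintillation counted.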

[5] = tested on: C8166; test: Inhibition of HIV replication in T-lymphocyte cell line C8166 infected with K103N/L100I mutant reverse transcriptase upon incubation with the compound for 3 days; type: functional, Homo sapiens; method in brief: as §1
[6] = tested on: C8166; test: Inhibition of HIV replication in T-lymphocyte cell line C8166 infected with Y188L mutant reverse transcriptase upon incubation with the compound for 3 days; type: functional, Homo sapiens; method in brief: as §1
[7] = tested on: C8166; test: Inhibition of HIV replication in T-lymphocyte cell line C8166 infected with K103N/V108I mutant reverse transcriptase upon incubation with the compound for 3 days; type: functional, Homo sapiens; method in brief: as §1
[8] = tested on: C8166; test: Inhibition of HIV replication in T-lymphocyte cell line C8166 infected with K103N/P225H mutant reverse transcriptase upon incubation with the compound for 3 days; type: functional, Homo sapiens; method in brief: as §1
[9] = tested on: C8166; test: Inhibition of HIV replication in T-lymphocyte cell line C8166 infected with V106A mutant reverse transcriptase upon incubation with the compound for 3 days; type: functional, Homo sapiens; method in brief: as §1
[10] = Area under curve is determined in monkey after oral administration at 5 mg/kg; settings: cercopithecidae, in vivo
[11] = biological target: Cytochrome P450 2C19 (Homo sapiens, UniProt P33261); test: Inhibitory concentration (1.5 mM) against human CYP450 2C19 dissolved in acetonitrile/methanol
Cytochrome P450 2C19, sequence (P33261 whole entry): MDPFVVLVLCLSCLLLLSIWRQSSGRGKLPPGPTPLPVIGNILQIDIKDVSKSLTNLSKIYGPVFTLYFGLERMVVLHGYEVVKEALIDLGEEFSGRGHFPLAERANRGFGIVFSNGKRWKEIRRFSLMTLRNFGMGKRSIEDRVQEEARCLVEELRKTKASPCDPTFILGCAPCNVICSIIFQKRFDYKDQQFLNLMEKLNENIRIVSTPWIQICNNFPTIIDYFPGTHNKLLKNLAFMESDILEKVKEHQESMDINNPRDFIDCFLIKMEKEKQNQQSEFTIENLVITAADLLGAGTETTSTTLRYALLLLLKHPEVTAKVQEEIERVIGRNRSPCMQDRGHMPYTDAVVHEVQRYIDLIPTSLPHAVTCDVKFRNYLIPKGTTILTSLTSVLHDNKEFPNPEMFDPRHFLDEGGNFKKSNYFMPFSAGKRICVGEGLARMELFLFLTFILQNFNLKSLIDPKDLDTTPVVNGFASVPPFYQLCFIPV

[12] = Concentration maximum is determined in dog after oral administration 5 mg/kg; settings: in vivo
[13] = biological target: T3, Cytochrome P450 3A4 (Homo sapiens, UniProt P08684)
T3 sequence (P08684 whole entry): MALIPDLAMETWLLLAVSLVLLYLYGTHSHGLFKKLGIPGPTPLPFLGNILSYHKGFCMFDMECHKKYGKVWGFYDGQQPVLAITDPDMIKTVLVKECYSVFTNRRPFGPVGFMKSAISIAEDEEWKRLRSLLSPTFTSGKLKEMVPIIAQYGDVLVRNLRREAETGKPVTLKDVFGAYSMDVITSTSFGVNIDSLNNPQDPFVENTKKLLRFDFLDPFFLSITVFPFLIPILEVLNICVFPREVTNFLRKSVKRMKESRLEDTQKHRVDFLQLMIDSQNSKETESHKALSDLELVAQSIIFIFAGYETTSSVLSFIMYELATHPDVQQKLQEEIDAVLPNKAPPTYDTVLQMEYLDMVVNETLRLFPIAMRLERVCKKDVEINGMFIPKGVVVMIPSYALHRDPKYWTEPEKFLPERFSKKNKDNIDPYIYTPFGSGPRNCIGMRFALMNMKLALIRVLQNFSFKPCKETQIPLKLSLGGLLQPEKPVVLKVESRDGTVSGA

[14] = Bioavailability is determined in dog after oral administration 5 mg/kg; settings: in vivo
[15] = biological target: Cytochrome P450 2D6 (Homo sapiens, UniProt P10635); test: Inhibitory concentration (1.5 mM) against human CYP450 2D6 dissolved in acetonitrile/methanol
Cytochrome P450 2D6, sequence (P10635 whole entry): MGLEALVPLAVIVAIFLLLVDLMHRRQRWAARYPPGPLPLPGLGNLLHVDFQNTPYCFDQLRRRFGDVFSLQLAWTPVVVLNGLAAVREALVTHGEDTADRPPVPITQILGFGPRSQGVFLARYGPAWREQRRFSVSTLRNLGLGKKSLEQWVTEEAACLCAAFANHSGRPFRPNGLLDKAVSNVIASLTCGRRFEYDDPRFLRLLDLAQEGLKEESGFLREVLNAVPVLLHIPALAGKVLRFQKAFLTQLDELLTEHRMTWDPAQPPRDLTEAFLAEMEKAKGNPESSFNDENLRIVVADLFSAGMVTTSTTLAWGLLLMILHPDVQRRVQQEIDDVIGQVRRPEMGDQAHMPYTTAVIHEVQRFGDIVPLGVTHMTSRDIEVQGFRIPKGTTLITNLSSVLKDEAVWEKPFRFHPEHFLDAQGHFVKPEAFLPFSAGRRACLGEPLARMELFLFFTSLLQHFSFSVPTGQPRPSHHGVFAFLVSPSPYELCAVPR

[16] = Bioavailability is determined in monkey after oral administration at 5 mg/kg; settings: cercopithecidae, in vivo
[17] = Concentration maximum is determined in rat after oral administration at 5 mg/kg; settings: in vivo
[18] = Steady state volume of distribution is determined in dog after intravenous administration 1 mg/kg; type: ADME, organism-based, Canis lupus familiaris; parameters: dose 1 mg/kg, route intravenous; settings: in vivo, read-out: Vss
Method in brief: (§2)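 Intravenous bolus at 1 mg/kg to overnight-fasted male Sprague-Dawley rats, beagle dogs or rhesus monkeys. Vehicle: N,N-dimethylacetamide/0.9% aqueous NaCl (30:70). Animals restrained during sampling. Plasma extracts analysed by HPLC. Parameters derived by noncompartmental analysis.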

[19] = Area under curve is determined in rat after oral administration at 5 mg/kg; settings: in vivo
[20] = Steady state volume of distribution is determined in monkey after intravenous administration at 1 mg/kg; type: ADME, organism-based; parameters: dose 1 mg/kg, route intravenous; settings: cercopithecidae, in vivo, read-out: Vss; method in brief: as §2
[21] = Clearance is determined in monkey after intravenous administration 1 mg/kg; type: ADME, organism-based; parameters: dose 1 mg/kg, route intravenous; settings: cercopithecidae, in vivo; method in brief: as §2
[22] = in vitro; settings: male, human, liver microsomes
[23] = Maximum concentration is determined in monkey after oral administration at 5 mg/kg; settings: cercopithecidae, in vivo
[24] = Half-life is determined in rat after intravenous administration at 1 mg/kg; type: ADME, organism-based; parameters: dose 1 mg/kg, route intravenous; settings: in vivo; method in brief: as §2
[25] = biological target: T3, Cytochrome P450 3A4; test: Inhibitory concentration (1.5 mM) against human CYP450 3A4 dissolved in acetonitrile/methanol using 7-Benzyloxy-quinoline (BQ) as fluorogenic substrate
[26] = tested on: Caco-2; test: Caco-2 permeability upon incubation at 37 degrees C for 180 minutes; type: functional, Homo sapiens
Method in brief: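 Cells grown on 12-well Transwell membranes and exposed to test solution for 180 min at 37 °C. Receiving-side (basolateral, A to B) samples analysed by HPLC. Apparent permeability = (ΔQ/Δt)/(A·C0), where ΔQ/Δt is the transport rate, A the monolayer area and C0 the initial donor concentration.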

[27] = biological target: Cytochrome P450 2C9 (Homo sapiens, UniProt P11712)
Cytochrome P450 2C9, sequence (P11712 whole entry): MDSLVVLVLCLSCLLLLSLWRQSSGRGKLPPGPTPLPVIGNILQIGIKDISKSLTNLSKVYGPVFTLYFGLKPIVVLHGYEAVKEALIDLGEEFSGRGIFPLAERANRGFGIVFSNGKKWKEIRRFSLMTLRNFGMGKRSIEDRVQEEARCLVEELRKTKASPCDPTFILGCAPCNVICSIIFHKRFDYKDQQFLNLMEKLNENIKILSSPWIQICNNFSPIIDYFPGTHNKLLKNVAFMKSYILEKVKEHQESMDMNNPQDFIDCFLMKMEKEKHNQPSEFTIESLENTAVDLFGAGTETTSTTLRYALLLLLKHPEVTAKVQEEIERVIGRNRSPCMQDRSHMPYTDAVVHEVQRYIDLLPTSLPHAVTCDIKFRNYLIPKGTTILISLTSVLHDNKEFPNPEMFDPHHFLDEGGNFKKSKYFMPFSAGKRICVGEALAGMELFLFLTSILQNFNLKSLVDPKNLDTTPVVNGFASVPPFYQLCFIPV

[28] = Area under curve is determined in dog after oral administration 5 mg/kg; settings: in vivo
[29] = Bioavailability is determined in rat after oral administration at 5 mg/kg; settings: in vivo
[30] = Clearance is determined in rat after intravenous administration at 1 mg/kg; type: ADME, organism-based; parameters: dose 1 mg/kg, route intravenous; settings: in vivo; method in brief: as §2
[31] = Steady state volume of distribution in rat after intravenous administration 1 mg/kg; type: ADME, organism-based; parameters: dose 1 mg/kg, route intravenous; settings: in vivo, read-out: Vss; method in brief: as §2
[32] = Half-life is determined in monkey after intravenous administration at 1 mg/kg; type: ADME, organism-based; parameters: dose 1 mg/kg, route intravenous; settings: cercopithecidae, in vivo; method in brief: as §2
[33] = Half-life is determined in dog after intravenous administration 1 mg/kg; type: ADME, organism-based, Canis lupus familiaris; parameters: dose 1 mg/kg, route intravenous; settings: in vivo; method in brief: as §2
[34] = Clearance is determined in dog after intravenous administration at 1 mg/kg; type: ADME, organism-based, Canis lupus familiaris; parameters: dose 1 mg/kg, route intravenous; settings: in vivo; method in brief: as §2
[35] = biological target: T4, Cytochrome P450 1A2 (Homo sapiens, UniProt P05177); test: Inhibitory concentration (1.5 mM) against human CYP450 1A2 dissolved in acetonitrile/methanol
T4 sequence (P05177 whole entry): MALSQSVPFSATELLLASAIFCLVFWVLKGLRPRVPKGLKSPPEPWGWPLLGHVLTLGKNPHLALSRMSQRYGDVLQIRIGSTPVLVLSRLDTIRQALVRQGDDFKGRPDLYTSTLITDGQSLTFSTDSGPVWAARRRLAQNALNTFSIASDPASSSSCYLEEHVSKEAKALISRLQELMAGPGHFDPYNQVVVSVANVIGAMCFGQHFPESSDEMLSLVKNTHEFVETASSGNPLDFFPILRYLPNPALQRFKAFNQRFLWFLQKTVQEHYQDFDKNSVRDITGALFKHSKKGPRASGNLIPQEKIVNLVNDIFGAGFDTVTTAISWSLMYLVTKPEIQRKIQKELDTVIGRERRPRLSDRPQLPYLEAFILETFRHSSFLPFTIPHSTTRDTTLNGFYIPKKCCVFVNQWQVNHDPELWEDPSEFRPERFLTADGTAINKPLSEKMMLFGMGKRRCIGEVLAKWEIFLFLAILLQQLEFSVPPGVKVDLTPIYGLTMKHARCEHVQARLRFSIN

Compound: CCN1c2ncc(CCOc3ccc(C(=O)O)cc3C)cc2C(=O)N(C)c2ccc(C)nc21
- EC50 [1]: 33 nM
- EC50 [2]: 1.3 nM
- IC50 [3]: 19 nM
- IC50 [4]: 280 nM

Compound: CCc1cc(C(=O)O)ccc1OCCc1cnc2c(c1)C(=O)N(C)c1cccnc1N2CC
- EC50 [1]: 24 nM
- EC50 [2]: 2.2 nM
- IC50 [3]: 19 nM
- IC50 [4]: 430 nM

Compound: CCN1c2ncc(CCOc3ccc(C(=O)O)cc3C)cc2C(=O)N(C)c2ccc(F)nc21
- EC50 [1]: 14 nM
- Antiviral activity [5]: 3 nM
- EC50 [2]: 1.5 nM
- Antiviral activity [6]: 27 nM
- Antiviral activity [7]: 4 nM
- Antiviral activity [8]: 2 nM
- Antiviral activity [9]: 27 nM
- IC50 [3]: 15 nM
- IC50 [4]: 150 nM

Compound: CCN1c2ncc(CCOc3ccc(C(=O)O)cc3C)cc2C(=O)N(C)c2ccc(OC)nc21
- EC50 [1]: 15 nM
- EC50 [2]: 1.9 nM
- IC50 [3]: 15 nM
- IC50 [4]: 300 nM

Compound: CCN1c2ncc(CCOc3cccc4c(C(=O)O)cccc34)cc2C(=O)N(C)c2cccnc21
- IC50 [3]: 60 nM
- IC50 [4]: 550 nM

Compound: CCN1c2ncc(CCOc3ccc4cc(C(=O)O)ccc4c3)cc2C(=O)N(C)c2cccnc21
- IC50 [3]: 14 nM
- IC50 [4]: 1100 nM

Compound: CCN1c2ncc(CCOc3ccc(C(=O)O)cc3C)cc2C(=O)N(C)c2cccnc21
- EC50 [1]: 15 nM
- AUC [10]: 3.4 uMh
- IC50 [11]: 2000 nM
- Cmax [12]: 16 µM
- Antiviral activity [5]: 4 nM
- IC50 [13]: 24000 nM
- bioavailability [14]: 115%
- IC50 [15]: > 30000 nM
- bioavailability [16]: 43%
- Cmax [17]: 6.5 µM
- Vd [18]: 2.5 L/kg
- AUC [19]: 12 uMh
- Vd [20]: 1 L/kg
- EC50 [2]: 1.6 nM
- clearance [21]: 24 mL/min/kg
- half-life at 10 µM [22]: 2.23 h
- Antiviral activity [6]: 172 nM
- Cmax [23]: 1.5 µM
- half-life [24]: 11 h
- IC50 [25]: > 30000 nM
- Caco-2 A-B [26]: 2.75e-05 cm/s
- Antiviral activity [7]: 5 nM
- Antiviral activity [8]: 5 nM
- IC50 [27]: 10000 nM
- AUC [28]: 20 uMh
- bioavailability [29]: 46%
- Antiviral activity [9]: 36 nM
- clearance [30]: 7.1 mL/min/kg
- IC50 [3]: 17 nM
- Vd [31]: 4.6 L/kg
- half-life [32]: 1.3 h
- half-life [33]: 5.9 h
- clearance [34]: 10 mL/min/kg
- IC50 [4]: 221 nM
- IC50 [35]: > 30000 nM

Compound: CCN1c2ncc(CCOc3ccc(C(=O)O)cc3Br)cc2C(=O)N(C)c2cccnc21
- EC50 [1]: 35 nM
- EC50 [2]: 3.2 nM
- IC50 [3]: 18 nM
- IC50 [4]: 300 nM

Compound: CCN1c2ncc(CCOc3ccc(C(=O)O)cc3)cc2C(=O)N(C)c2cccnc21
- EC50 [1]: 162 nM
- EC50 [2]: 3.3 nM
- half-life at 10 µM [22]: 1.27 h
- IC50 [3]: 95 nM
- IC50 [4]: 4480 nM

Compound: CCN1c2ncc(CCOc3ccc(C(=O)O)c4ccccc34)cc2C(=O)N(C)c2cccnc21
- IC50 [3]: 27 nM
- IC50 [4]: 194 nM

Compound: CCN1c2ncc(CCOc3ccc(CCC(=O)O)cc3C)cc2C(=O)N(C)c2cccnc21
- EC50 [1]: 101 nM
- EC50 [2]: 5.5 nM
- half-life at 10 µM [22]: 3.43 h
- Caco-2 A-B [26]: 4.69e-05 cm/s
- IC50 [3]: 22 nM
- IC50 [4]: 200 nM

Compound: CCN1c2ncc(CCOc3ccc(C(=O)O)cc3C)cc2C(=O)N(C)c2ccc(Cl)nc21
- EC50 [1]: 8.1 nM
- EC50 [2]: 1.6 nM
- IC50 [3]: 10 nM
- IC50 [4]: 64 nM

Compound: CCN1c2ncc(CCOc3ccc(CC(=O)O)cc3C)cc2C(=O)N(C)c2cccnc21
- EC50 [1]: 139 nM
- EC50 [2]: 12 nM
- half-life at 10 µM [22]: 3.6 h
- Caco-2 A-B [26]: 1.84e-05 cm/s
- IC50 [3]: 23 nM
- IC50 [4]: 370 nM

Compound: CCN1c2ncc(CCOc3ccc4c(C(=O)O)cccc4c3)cc2C(=O)N(C)c2cccnc21
- IC50 [3]: 63 nM
- IC50 [4]: 4000 nM
